# Results gathered from unrelated publications.
# Compare with care: the assays were run in different laboratories.
# Target: Serine/threonine-protein kinase Nek3 (NEK3, Homo sapiens, UniProt P51956)
# Residues used in one study (P51956 1-506): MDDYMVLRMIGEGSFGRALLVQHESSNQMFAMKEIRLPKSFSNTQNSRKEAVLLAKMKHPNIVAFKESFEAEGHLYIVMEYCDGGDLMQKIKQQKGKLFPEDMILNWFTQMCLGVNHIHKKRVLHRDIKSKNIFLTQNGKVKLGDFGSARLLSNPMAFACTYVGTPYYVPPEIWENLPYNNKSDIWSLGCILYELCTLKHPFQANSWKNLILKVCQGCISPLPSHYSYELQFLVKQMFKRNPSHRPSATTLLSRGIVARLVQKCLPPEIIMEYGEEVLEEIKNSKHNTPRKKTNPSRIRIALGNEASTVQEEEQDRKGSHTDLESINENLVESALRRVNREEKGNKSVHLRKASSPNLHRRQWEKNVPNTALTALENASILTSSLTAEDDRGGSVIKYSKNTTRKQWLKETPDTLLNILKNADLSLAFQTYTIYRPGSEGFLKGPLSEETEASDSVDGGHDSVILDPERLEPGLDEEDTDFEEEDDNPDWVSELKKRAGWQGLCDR
Structure (SMILES),read-out,method,concentration,remaining binding [%]
CN(C)c1nccc(-c2cnn3ncccc23)n1,binding,,1 µM,100
O=C(c1ccc(Nc2ncc(Cl)c(-c3cc4ccccc4s3)n2)cc1)N1CCC(N2CCCC2)CC1,binding,competition with immobilised ligand,1 µM,1.3
c1cncc(-c2cccc(Nc3nccc(NC4CCCCC4)n3)c2)c1,binding,competition with immobilised ligand,10 µM,56
Cc1nccc(COC(=O)N2C[C@@H]3[C@@H](CNC(=O)c4ccc5[nH]nnc5c4)[C@@H]3C2)n1,cell-free assay,competition with immobilised ligand,1 µM,100
COc1cnc(Nc2cccc(S(N)(=O)=O)c2)nc1N1CCN(c2ccccc2)C(=O)C1,binding,competition with immobilised ligand,1 µM,30
CC1CCCN1c1nccc(-c2cnn3ncccc23)n1 (stereo not drawn),binding,,1 µM,82
O=C(O)[C@H]1[C@H](Cn2nnc3ccccc3c2=O)CC[C@@H]1C(=O)c1ccc(OCCC2CCOCC2)cc1,cell-free assay,competition with immobilised ligand,1 µM,86
N[C@H]1CCN(c2nccc(-c3cnn4ncccc34)n2)C1,binding,,1 µM,100
O=C(NCCCN1CCOCC1)c1ccc(Nc2nccc(-c3cc4ccccc4s3)n2)cc1,binding,competition with immobilised ligand,1 µM,2.7
O=C(Nc1cnc(Oc2ccc(F)cc2)nc1)N1CCc2ncccc2[C@@H]1c1ccc(F)cc1,cell-free assay,competition with immobilised ligand,1 µM,67
C=CC(=O)N1CCC(C(=O)NCC(=O)N2CCN(c3nc(-c4cnc(N)nc4C(F)F)nc(N4CCOCC4)n3)CC2)CC1,binding,competition with immobilised ligand,1 µM,51
O=C(Nc1c[nH]nc1C(=O)NC1CCNCC1)c1cc(F)cc(F)c1,binding,competition with immobilised ligand,1 µM,100
Cc1cnc(Nc2ccc(C(=O)N3CCC(N4CCCC4)CC3)cc2)nc1-c1cc2ccccc2s1,binding,competition with immobilised ligand,1 µM,2.4
CCN1CCN(Cc2ccc(C(=O)Nc3ccc(C)c(Oc4ccc5c(c4)CC(=O)N5)c3)cc2C(F)(F)F)CC1,binding,competition with immobilised ligand,1 µM,100
CN(C)c1ncc(F)c(-c2cnn3ncccc23)n1,binding,,1 µM,70
CCOCCn1cc(C(=O)Nc2ccc(-n3nc(-c4cccnc4)cc3C(F)(F)F)cn2)ccc1=O,cell-free assay,competition with immobilised ligand,1 µM,100
CN(c1nccc(-c2cnn3ncccc23)n1)C1CC1,binding,,1 µM,87
CCCOc1ccc([C@@H]2[C@@H](C(=O)O)[C@H](c3ccc4c(c3)OCO4)CN2CC(=O)Nc2c(CC)cccc2CC)cc1,cell-free assay,competition with immobilised ligand,1 µM,100
COc1ncc2cc3ccccc3nc2c1C#N,cell-free assay,competition with immobilised ligand,5 µM,100
CC(C)CC(=O)N1CCc2nc(-c3ccc(Br)cc3)nc(N(C)Cc3ccccc3)c2C1,cell-free assay,competition with immobilised ligand,0.1 µM,100
C[C@H]1CCN(c2nccc(-c3cnn4ncccc34)n2)C1,binding,,1 µM,70
